Test results as given in PubChem BioAssay AID623942 (The Scripps Research Institute Molecular Screening Center, 2012).
Active and inactive are the calls of the source.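 The calls were made as follows: active = IC50 at or below 50 µM; inactive = IC50 above 50 µM.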

target: RecBCD enzyme subunit RecC (Escherichia coli (strain K12)) + RecBCD enzyme subunit RecB (Escherichia coli (strain K12)) (UniProt P07648+P08394); experiment: Chi-specific cleavage inhibition potency, RecBCD – biochemical, radioactive gel readout, counter-screen for AddAB inhibitor project, dose response (AID 623942); details: purified RecBCD, Chi cutting/unwinding
Sequence (P07648 whole entry, looked up): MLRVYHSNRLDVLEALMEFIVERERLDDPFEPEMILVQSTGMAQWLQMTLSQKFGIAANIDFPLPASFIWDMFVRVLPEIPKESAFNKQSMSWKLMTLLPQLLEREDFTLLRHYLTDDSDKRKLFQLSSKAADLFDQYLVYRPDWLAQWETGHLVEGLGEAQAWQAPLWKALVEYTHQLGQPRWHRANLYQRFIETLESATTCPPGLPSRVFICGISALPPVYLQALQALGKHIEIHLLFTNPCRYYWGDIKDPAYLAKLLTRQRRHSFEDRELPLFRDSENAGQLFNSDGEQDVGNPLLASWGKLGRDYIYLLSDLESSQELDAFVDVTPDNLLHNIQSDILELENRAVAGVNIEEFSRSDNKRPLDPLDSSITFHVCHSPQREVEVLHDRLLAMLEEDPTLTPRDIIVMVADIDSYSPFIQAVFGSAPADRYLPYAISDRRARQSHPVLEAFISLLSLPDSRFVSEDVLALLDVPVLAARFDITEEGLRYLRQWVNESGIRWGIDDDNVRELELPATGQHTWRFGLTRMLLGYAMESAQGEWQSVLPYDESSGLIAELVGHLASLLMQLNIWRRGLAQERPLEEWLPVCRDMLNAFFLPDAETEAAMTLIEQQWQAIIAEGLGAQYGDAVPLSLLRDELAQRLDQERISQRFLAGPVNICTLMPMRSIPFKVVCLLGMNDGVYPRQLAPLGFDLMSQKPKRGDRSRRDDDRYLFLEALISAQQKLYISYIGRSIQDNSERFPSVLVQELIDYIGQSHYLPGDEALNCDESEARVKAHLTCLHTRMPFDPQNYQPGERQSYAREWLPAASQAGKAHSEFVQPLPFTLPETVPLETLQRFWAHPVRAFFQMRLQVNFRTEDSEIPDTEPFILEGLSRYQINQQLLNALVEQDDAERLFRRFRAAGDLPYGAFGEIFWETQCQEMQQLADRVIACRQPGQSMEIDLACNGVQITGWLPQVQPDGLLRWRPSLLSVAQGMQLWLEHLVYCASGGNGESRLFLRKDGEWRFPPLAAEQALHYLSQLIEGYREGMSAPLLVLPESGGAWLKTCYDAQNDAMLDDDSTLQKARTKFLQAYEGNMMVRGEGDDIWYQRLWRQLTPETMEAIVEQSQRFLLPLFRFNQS
Sequence (P08394 whole entry, looked up): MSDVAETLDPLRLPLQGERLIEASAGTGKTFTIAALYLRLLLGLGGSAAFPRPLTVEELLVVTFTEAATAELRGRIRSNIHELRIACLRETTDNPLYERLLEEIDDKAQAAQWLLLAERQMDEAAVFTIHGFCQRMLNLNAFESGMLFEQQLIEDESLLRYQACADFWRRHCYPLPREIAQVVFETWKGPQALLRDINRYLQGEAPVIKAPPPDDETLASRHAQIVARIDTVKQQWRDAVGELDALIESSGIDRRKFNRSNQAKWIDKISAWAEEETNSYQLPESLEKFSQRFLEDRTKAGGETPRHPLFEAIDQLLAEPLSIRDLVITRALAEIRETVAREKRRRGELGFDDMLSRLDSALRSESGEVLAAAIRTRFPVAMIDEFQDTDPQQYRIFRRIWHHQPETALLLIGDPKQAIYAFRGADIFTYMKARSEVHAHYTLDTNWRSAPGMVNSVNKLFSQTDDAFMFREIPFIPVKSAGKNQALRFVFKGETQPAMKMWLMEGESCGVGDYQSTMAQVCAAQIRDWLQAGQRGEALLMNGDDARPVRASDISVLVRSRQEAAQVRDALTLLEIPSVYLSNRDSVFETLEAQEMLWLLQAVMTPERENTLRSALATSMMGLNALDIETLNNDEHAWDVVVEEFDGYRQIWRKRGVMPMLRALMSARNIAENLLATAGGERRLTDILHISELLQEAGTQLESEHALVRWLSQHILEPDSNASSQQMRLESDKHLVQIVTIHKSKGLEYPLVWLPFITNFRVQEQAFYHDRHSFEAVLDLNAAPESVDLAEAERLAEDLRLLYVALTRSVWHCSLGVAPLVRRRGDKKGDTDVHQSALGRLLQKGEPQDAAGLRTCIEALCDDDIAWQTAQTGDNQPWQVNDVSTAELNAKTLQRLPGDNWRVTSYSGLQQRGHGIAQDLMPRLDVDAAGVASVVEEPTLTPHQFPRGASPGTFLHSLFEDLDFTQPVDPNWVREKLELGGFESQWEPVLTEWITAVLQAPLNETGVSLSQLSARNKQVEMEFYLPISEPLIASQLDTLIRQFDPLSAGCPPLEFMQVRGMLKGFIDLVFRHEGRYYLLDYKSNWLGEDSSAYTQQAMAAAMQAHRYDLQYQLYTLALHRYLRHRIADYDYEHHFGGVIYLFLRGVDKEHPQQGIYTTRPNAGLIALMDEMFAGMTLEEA
How it was run: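 Assay system: purified Escherichia coli RecBCD helicase-nuclease complex; Input: 0.15 nM RecBCD; Reagent: 0.1 nM labeled Chi+F DNA plus 5 mM ATP; Dosing: dilution series from 500 µM nominal top concentration; Times: 1 min at 37 °C; Detection: gel autoradiography; Measure: IC50 from Chi-cut band reduction vs DMSO.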

Question: `O=C(Nc1ccc(N2CCOCC2)cc1)c1ccc([N+](=O)[O-])o1` was tested. Which IC50 did it give?
Answer: inactive

Question: For `CC(=O)Nc1ccc2nc(NC(=O)c3ccc([N+](=O)[O-])o3)sc2c1`, which IC50 is on record?
Answer: > 500 µM (inactive)

Question: `CCn1cc(C(=O)O)c(=O)c2cc(F)c(N3CCN(C(=S)Nc4ccccc4C(F)(F)F)CC3)cc21` was tested. Which IC50 did it give?
Answer: 20 µM

Question: Which IC50 does the source give for `N#Cc1c(NC(=O)c2ccc([N+](=O)[O-])o2)sc2c1CCC2` here?
Answer: 20 µM

Question: How did the IC50 turn out when `C=CCn1c(Sc2ncc([N+](=O)[O-])s2)n[nH]c1=O` was run?
Answer: > 500 µM (inactive)

Question: `CCn1cc(C(=O)O)c(=O)c2cnc(N3CCN(C(=S)Nc4cccc(C(F)(F)F)c4)CC3)nc21` was tested. Which IC50 did it give?
Answer: 0.6 µM

Question: How did the IC50 turn out when `CCn1cc(C(=O)O)c(=O)c2cc(F)c(N3CCN(C(=S)Nc4cccc(C(F)(F)F)c4)CC3)cc21` was run?
Answer: 0.6 µM

Question: `O=C(NCc1cccnc1)c1ccc([N+](=O)[O-])o1` was tested. Which IC50 did it give?
Answer: > 500 µM (inactive)

Question: How did the IC50 turn out when `O=C(OCC(=O)c1cccs1)c1ccc([N+](=O)[O-])o1` was run?
Answer: > 500 µM (inactive)

Question: With `CCn1cc(C(=O)O)c(=O)c2cnc(N3CCN(C(=S)Nc4ccccc4C(F)(F)F)CC3)nc21` as the compound, how does the IC50 read?
Answer: 10 µM

Question: With `Cc1ccc2nc(/C(C#N)=C\c3ccc([N+](=O)[O-])o3)[nH]c2c1` as the compound, how does the IC50 read?
Answer: 38 µM

Question: How did the IC50 turn out when `O=C(Nc1ncccn1)c1ccc([N+](=O)[O-])o1` was run?
Answer: 49 µM

Question: Which IC50 does the source give for `NC(=O)c1ccsc1NC(=O)COC(=O)c1ccc([N+](=O)[O-])o1` here?
Answer: inactive

Question: How did the IC50 turn out when `O=C(Nc1cccc(NC(=O)c2ccccc2Cl)c1)c1ccc([N+](=O)[O-])o1` was run?
Answer: 20 µM

Question: How did the IC50 turn out when `Cc1cccnc1NC(=O)c1ccc([N+](=O)[O-])o1` was run?
Answer: > 500 µM (inactive)
